Test results taken from ChEMBL document CHEMBL4837210 (Eur J Med Chem, 2021).
Converted amounts (≈) assume the structure as drawn.

Legend:
[1] = tested on: Bacillus subtilis; assay: Bactericidal activity against penicillin-susceptible Bacillus subtilis ATCC 9372 measured after 24 hrs by CLSI protocol based method; format: functional
Procedure, shortened: (§1)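 MBC followed on from the 24 h broth microdilution MIC plates. Aliquots from clear wells were spread on tryptic soy agar and incubated aerobically at 37 °C for 24 h. MBC was the minimum concentration giving no colonies.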

[2] = tested on: Bacillus pumilus; assay: Antibacterial activity against penicillin-susceptible Bacillus pumilus CMCC 63202 assessed as bacterial growth inhibition by broth dilution method; format: functional; settings: time 24 hrs
Procedure, shortened: (§2)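 Broth microdilution in Mueller Hinton broth. A 0.5 McFarland suspension was diluted tenfold, giving an inoculum of 1.5 × 10⁷ cfu/mL. This was added to 2-fold serial compound dilutions from […]. Plates were incubated aerobically at 37 °C for 24 h. MIC was the lowest concentration with no visible turbidity.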

[3] = tested on: Streptococcus pyogenes; assay: Antibacterial activity against erythromycin-susceptible Streptococcus pyogenes clinical isolate 1 assessed as bacterial growth inhibition incubated for 24 hrs by CLSI protocol based broth microdilution method; format: functional
[4] = tested on: Staphylococcus aureus; assay: Bactericidal activity against penicillin-resistant Staphylococcus aureus measured after 24 hrs by CLSI protocol based method; format: functional
Procedure, shortened: (§3)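 MBC after broth microdilution. After 24 h, aliquots from clear wells were plated on tryptic soy agar and incubated aerobically 24 h at 37 °C. MBC was the lowest concentration giving no colonies.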

[5] = tested on: Escherichia coli; assay: Antibacterial activity against penicillin-susceptible Escherichia coli ATCC 25922 assessed as inhibition of bacterial growth measured by broth microdilution method; format: functional; settings: time 24 hrs; procedure, shortened: as §2
[6] = tested on: Bacillus subtilis; assay: Antibacterial activity against penicillin-susceptible Bacillus subtilis ATCC 9372 assessed as bacterial growth inhibition incubated for 24 hrs by CLSI protocol based broth microdilution method; format: functional
[7] = tested on: Staphylococcus epidermidis; assay: Antibacterial activity against penicillin-resistant Staphylococcus epidermidis assessed as inhibition of bacterial growth measured by broth microdilution method; format: functional; settings: time 24 hrs
[8] = tested on: Pseudomonas aeruginosa; assay: Antibacterial activity against penicillin-susceptible Pseudomonas aeruginosa ATCC27853 assessed as bacterial growth inhibition incubated for 24 hrs by CLSI protocol based broth microdilution method; format: functional
[9] = tested on: Streptococcus pyogenes; assay: Antibacterial activity against erythromycin-resistant Streptococcus pyogenes 2 assessed as bacterial growth inhibition incubated for 24 hrs by CLSI protocol based broth microdilution method; format: functional
[10] = tested on: Enterococcus faecalis; assay: Antibacterial activity against vancomycin-resistant Enterococcus faecalis ATCC 51299 assessed as bacterial growth inhibition incubated for 24 hrs by CLSI protocol based broth microdilution method; format: functional
[11] = tested on: Staphylococcus aureus; assay: Antibacterial activity against methicillin-resistant Staphylococcus aureus ATCC 43300 assessed as inhibition of bacterial growth by broth microdilution method; format: functional; settings: time 24 hrs
Procedure, shortened: (§4)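 Broth microdilution MIC. A 0.5 McFarland suspension was diluted 10-fold and added at 1.5 × 10⁷ cfu/mL to 2-fold dilutions (0.125–64) in Mueller Hinton broth. Incubated aerobically 24 h at 37 °C. MIC was the lowest concentration with no visible turbidity.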

[12] = tested on: Staphylococcus aureus; assay: Antibacterial activity against Staphylococcus aureus assessed as inhibition of bacterial growth measured by broth microdilution method; format: functional; settings: time 24 hrs; procedure, shortened: as §2
[13] = tested on: Staphylococcus aureus; assay: Antibacterial activity against penicillin-resistant Staphylococcus aureus assessed as inhibition of bacterial growth measured by broth microdilution method; format: functional; settings: time 24 hrs; procedure, shortened: as §4
[14] = tested on: Enterococcus faecium; assay: Antibacterial activity against vancomycin-resistant Enterococcus faecium ATCC 51559 assessed as bacterial growth inhibition incubated for 24 hrs by CLSI protocol based broth microdilution method; settings: ATCC 51559, 24 h
[15] = tested on: Enterococcus faecium; assay: Antibacterial activity against vancomycin-susceptible Enterococcus faecium ATCC19434 assessed as bacterial growth inhibition incubated for 24 hrs by CLSI protocol based broth microdilution method; settings: ATCC19434, 24 h
[16] = tested on: Enterococcus faecalis; assay: Antibacterial activity against vancomycin-susceptible Enterococcus faecalis ATCC 29212 assessed as bacterial growth inhibition incubated for 24 hrs by CLSI protocol based broth microdilution method; format: functional
[17] = tested on: Staphylococcus aureus; assay: Antibacterial activity against erythromycin-susceptible Staphylococcus aureus ATCC 25923 assessed as bacterial growth inhibition incubated for 24 hrs by CLSI protocol based broth microdilution method; format: functional
[18] = molecular target: T1, Cell division protein FtsZ (Escherichia coli K-12, UniProt P0A9A6); assay: Inhibition of FtsZ in Escherichia coli assessed as disruption of Z ring formation
T1 sequence (P0A9A6 whole entry): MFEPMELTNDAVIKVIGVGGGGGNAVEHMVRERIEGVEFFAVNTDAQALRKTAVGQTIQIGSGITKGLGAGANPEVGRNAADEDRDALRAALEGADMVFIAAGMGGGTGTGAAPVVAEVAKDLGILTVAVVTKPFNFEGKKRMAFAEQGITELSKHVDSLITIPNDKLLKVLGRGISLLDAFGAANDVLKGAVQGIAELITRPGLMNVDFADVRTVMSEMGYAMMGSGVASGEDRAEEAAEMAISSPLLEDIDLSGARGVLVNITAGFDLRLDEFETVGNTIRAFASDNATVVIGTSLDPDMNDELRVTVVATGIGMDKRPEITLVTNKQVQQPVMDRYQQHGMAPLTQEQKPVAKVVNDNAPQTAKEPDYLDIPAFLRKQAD

[19] = tested on: Bacillus pumilus; assay: Bactericidal activity against penicillin-susceptible Bacillus pumilus CMCC 63202 measured after 24 hrs by CLSI protocol based method; format: functional; procedure, shortened: as §1
[20] = tested on: Staphylococcus aureus; assay: Ratio of MBC to MIC against erythromycin-susceptible Staphylococcus aureus ATCC 25923; format: functional
Procedure, shortened: (§5)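 MBC/MIC ratio from the broth microdilution MIC (24 h, 37 °C, MH broth) and the MBC (clear wells subcultured on tryptic soy agar, 24 h). A ratio ≤4 is read as bactericidal per CLSI.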

[21] = tested on: Bacillus subtilis; assay: Ratio of MBC to MIC against penicillin-susceptible Bacillus subtilis ATCC 9372; format: functional
Procedure, shortened: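 Ratio of MBC to MIC, both measured by broth microdilution in MH broth (37 °C, 24 h); MBC was scored by subculturing clear wells onto tryptic soy agar for 24 h. Following CLSI, a ratio of 4 or less counts as bactericidal.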

[22] = tested on: Bacillus pumilus; assay: Ratio of MBC to MIC against penicillin-susceptible Bacillus pumilus CMCC 63202; format: functional; procedure, shortened: as §5
[23] = tested on: Staphylococcus epidermidis; assay: Bactericidal activity against penicillin-resistant Staphylococcus epidermidis measured after 24 hrs by CLSI protocol based method; format: functional; procedure, shortened: as §3
[24] = molecular target: T2, Cell division protein FtsZ (Bacillus subtilis, UniProt A5Z1V5); assay: Inhibition of FtsZ in Bacillus subtilis assessed as disruption of Z ring formation
T2 sequence (A5Z1V5 whole entry): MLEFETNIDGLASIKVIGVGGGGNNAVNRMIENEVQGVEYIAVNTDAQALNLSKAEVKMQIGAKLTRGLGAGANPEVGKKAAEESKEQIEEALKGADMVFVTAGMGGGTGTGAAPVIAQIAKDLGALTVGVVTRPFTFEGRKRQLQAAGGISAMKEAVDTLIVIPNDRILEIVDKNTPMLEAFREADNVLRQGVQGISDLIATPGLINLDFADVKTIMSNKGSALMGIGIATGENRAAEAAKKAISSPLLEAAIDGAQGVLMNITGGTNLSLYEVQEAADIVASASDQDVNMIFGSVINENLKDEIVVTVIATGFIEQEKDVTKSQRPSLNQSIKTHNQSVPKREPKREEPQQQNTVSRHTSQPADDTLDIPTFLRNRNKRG

[25] = tested on: Staphylococcus epidermidis; assay: Ratio of MBC to MIC against penicillin-resistant Staphylococcus epidermidis; format: functional; procedure, shortened: as §5
[26] = tested on: Staphylococcus aureus; assay: Bactericidal activity against methicillin-resistant Staphylococcus aureus ATCC 43300 measured after 24 hrs by CLSI protocol based method; format: functional; procedure, shortened: as §3
[27] = tested on: Staphylococcus aureus; assay: Ratio of MBC to MIC against penicillin-resistant Staphylococcus aureus; format: functional; procedure, shortened: as §5
[28] = tested on: Staphylococcus aureus; assay: Bactericidal activity against erythromycin-susceptible Staphylococcus aureus ATCC 25923 measured after 24 hrs by CLSI protocol based method; format: functional; procedure, shortened: as §3

Compound: CC(=O)NC[C@H]1CN(c2ccc(N3CCOCC3)c(F)c2)C(=O)O1 [LINEZOLID]
- MBC [1]: 64 µg/mL (≈ 190 µM)
- MIC [2]: 2 µg/mL (≈ 5.93 µM)
- MIC [3]: 1 µg/mL (≈ 2.96 µM)
- MBC [4]: 16 µg/mL (≈ 47.4 µM)
- MIC [5]: > 64 µg/mL
- MIC [6]: 0.5 µg/mL (≈ 1.48 µM)
- MIC [7]: 4 µg/mL (≈ 11.9 µM)
- MIC [8]: > 64 µg/mL
- MIC [9]: 1 µg/mL (≈ 2.96 µM)

Compound: C[n+]1c2ccccc2c(/C=C/c2ccc(Cl)cc2Cl)c2ccccc21.[I-]
- MIC [10]: 8 µg/mL
- MIC [11]: 1 µg/mL
- MIC [2]: 2 µg/mL
- MIC [12]: 1 µg/mL
- MIC [3]: 0.25 µg/mL
- MIC [13]: 2 µg/mL
- MIC [14]: 4 µg/mL
- MIC [5]: 32 µg/mL
- MIC [6]: 0.5 µg/mL
- MIC [7]: 2 µg/mL
- MIC [15]: 4 µg/mL
- MIC [8]: > 64 µg/mL
- MIC [16]: 2 µg/mL
- MIC [17]: 0.5 µg/mL
- MIC [9]: 0.5 µg/mL

Compound: C[n+]1cc2c3c(ccc2c2ccc4cc5c(cc4c21)OCO5)OCO3.[Cl-] [SANGUINARIUM CHLORIDE]
- IC50 [18]: 12.5 µM
- MBC [19]: > 64 µg/mL
- MBC [1]: 64 µg/mL
- MIC [10]: 32 µg/mL
- MIC [11]: 8 µg/mL
- MIC [2]: 4 µg/mL
- Ratio [20]: >32
- MIC [12]: 8 µg/mL
- MIC [3]: 2 µg/mL
- Ratio [21]: 16
- MIC [13]: 16 µg/mL
- MBC [4]: 128 µg/mL
- MIC [14]: 32 µg/mL
- MIC [5]: 32 µg/mL
- MIC [6]: 4 µg/mL
- MIC [7]: 8 µg/mL
- Ratio [22]: >64
- MIC [23]: 64 µg/mL
- MIC [15]: 64 µg/mL
- IC50 [24]: 2.72 µM
- MIC [8]: > 64 µg/mL
- MIC [16]: 16 µg/mL
- MIC [17]: 4 µg/mL
- Ratio [25]: 64
- MBC [26]: > 64 µg/mL
- Ratio [27]: 8
- MIC [9]: 2 µg/mL
- MBC [28]: > 64 µg/mL

Compound: Cc1cccc(C#Cc2c3ccccc3[n+](C)c3ccccc23)c1.[I-]
- MIC [10]: 8 µg/mL
- MIC [11]: 2 µg/mL
- MIC [2]: 2 µg/mL
- MIC [12]: 2 µg/mL
- MIC [3]: 4 µg/mL
- MIC [13]: 2 µg/mL
- MIC [14]: 4 µg/mL
- MIC [5]: > 64 µg/mL
- MIC [6]: 2 µg/mL
- MIC [7]: 4 µg/mL
- MIC [15]: 8 µg/mL
- MIC [8]: > 64 µg/mL
- MIC [16]: 4 µg/mL
- MIC [17]: 2 µg/mL
- MIC [9]: 4 µg/mL
